Active and inactive are the calls of the source. The rule behind the calls is not given here.
Assays:
[1] = Inhibition of TNF-alpha-stimulated VCAM1 expression in endothelial cells; type: functional, cell-based; details: Homo sapiens, Endothelial cell
Rattus norvegicus [2] = species on record: Rattus norvegicus; experiment: Inhibition of artheriosclerosis in allograft recipient rat; type: functional, organism-based
[3] = Inhibition of LPS-induced TNFalpha secretion in human PBMN cells by ELISA; type: functional, cell-based
Summary of the method: (§1)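 Fresh cryopreserved human PBMCs at 1 million cells/mL in lymphocyte growth media-3 were pretreated with compound for 1 h, then stimulated with LPS 1 μg/mL for a further 2 h with compound present. Secreted TNF-α, IL-6 and IL-1β in conditioned media measured by human ELISA, in duplicate (mean ± SD). Experiments repeated at least three times.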

[4] = Inhibition of LPS-induced IL1-beta secretion in human PBMN cells by ELISA; type: functional, cell-based; summary of the method: as §1
[5] = Inhibition of LPS-induced IL6 secretion in human PBMN cells by ELISA; type: functional, cell-based; summary of the method: as §1
Mus musculus [6] = experiment: Inhibition of mBSA-induced paw-swelling in DTH BALB/c mouse model at 50 mg/kg, sc; type: functional; details: route subcutaneous
Summary of the method: (§2)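 Male BALB/c mice (20-25 g) sensitized on day 0 with intradermal abdominal mBSA (5 mg/mL)/Freund's complete adjuvant 1:1 emulsion. On day 7 challenged with mBSA in the right hind footpad, saline in the left. Compound given s.c. 24 h and 2 h before challenge; cyclosporin A 20 mg/kg as reference. Feet weighed 24 h post-challenge; swelling inhibition relative to vehicle group (100%). ANOVA with Fisher's PLSD.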

Mus musculus [7] = experiment: Inhibition of mBSA-induced paw-swelling in DTH BALB/c mouse model at 25 mg/kg, sc; type: functional; details: route subcutaneous; summary of the method: as §2
Syrian golden hamster [8] = experiment: Effect on LDL level in hypercholesterolemic golden Syrian hamster; type: functional, Mesocricetus auratus; design: unit not given here
Summary of the method: (§3)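 Male golden Syrian hamsters (110-120 g), housed singly, given compound mixed into powdered chow at 150 mg/kg/d for two weeks. After an overnight fast and ketamine/xylazine i.p. anesthesia, blood was taken by cardiac puncture or abdominal aorta. Plasma was fractionated by FPLC and lipoprotein cholesterol measured enzymatically. Dunnett's test against controls.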

Syrian golden hamster [9] = experiment: Effect on HDL level in hypercholesterolemic golden Syrian hamster; type: functional, Mesocricetus auratus; design: unit not given here; summary of the method: as §3
[10] = biological target: T1, Polyunsaturated fatty acid lipoxygenase ALOX15 (Homo sapiens, UniProt P16050); experiment: Inhibition of 15-lipoxygenase by LMB assay
T1 sequence (P16050 whole entry): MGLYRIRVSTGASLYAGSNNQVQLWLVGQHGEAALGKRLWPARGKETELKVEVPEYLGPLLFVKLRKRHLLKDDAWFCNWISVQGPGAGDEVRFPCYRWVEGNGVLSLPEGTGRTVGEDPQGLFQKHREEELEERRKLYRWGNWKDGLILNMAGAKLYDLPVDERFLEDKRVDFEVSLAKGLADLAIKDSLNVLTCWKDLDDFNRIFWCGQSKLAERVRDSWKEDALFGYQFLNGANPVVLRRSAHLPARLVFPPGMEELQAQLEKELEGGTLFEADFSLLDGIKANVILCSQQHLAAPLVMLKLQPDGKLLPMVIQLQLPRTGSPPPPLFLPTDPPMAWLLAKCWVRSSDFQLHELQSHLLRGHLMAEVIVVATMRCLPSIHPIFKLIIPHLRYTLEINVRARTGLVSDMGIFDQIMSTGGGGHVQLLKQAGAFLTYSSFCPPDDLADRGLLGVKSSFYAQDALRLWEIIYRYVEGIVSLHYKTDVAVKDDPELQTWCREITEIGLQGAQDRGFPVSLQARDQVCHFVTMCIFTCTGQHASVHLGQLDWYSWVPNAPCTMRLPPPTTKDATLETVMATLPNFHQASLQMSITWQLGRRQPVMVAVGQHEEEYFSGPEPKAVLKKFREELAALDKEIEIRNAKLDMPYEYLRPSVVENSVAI

PBMN = experiment: Inhibition of LPS-induced IL1-beta secretion in human PBMN cells at 10 uM by ELISA; type: functional, cell-based; summary of the method: as §1
Rattus norvegicus [11] = experiment: Inhibition of paw edema in collagen 2-sensitized orally dosed rat model; type: functional, organism-based

CC(C)(Sc1cc(C(C)(C)C)c(O)c(C(C)(C)C)c1)Sc1ccc(C(C)(C)C)c(OCCC(=O)O)c1C(C)(C)C
IC50 [1]: 7 µM

CC(C)(Sc1cc(C(C)(C)C)c(O)c(C(C)(C)C)c1)Sc1cc(C(C)(C)C)c(OCCCC(=O)O)c(C(C)(C)C)c1 [ELSIBUCOL]
IC50 [1]: 11 µM
Activity (Rattus norvegicus [2]): Active

CC(C)(Sc1cc(C(C)(C)C)c(O)c(C(C)(C)C)c1)Sc1ccc(C(C)(C)C)c(OC[C@@H](O)[C@H](O)CO)c1C(C)(C)C
IC50 [1]: 1 µM
IC50 [3]: 3.3 µM
IC50 [4]: 8 µM
IC50 [5]: 1.2 µM
inhibition in vivo at 50 mg/kg (Mus musculus [6]): 58%
inhibition in vivo at 25 mg/kg (Mus musculus [7]): 29%

CC(C)(Sc1cc(C(C)(C)C)c(O)c(C(C)(C)C)c1)Sc1ccc(C(C)(C)C)c(OC[C@@H](O)[C@@H](O)[C@@H](O)CO)c1C(C)(C)C
IC50 [1]: 13 µM
Activity (Syrian golden hamster [8]): 338
Activity (Syrian golden hamster [9]): 119

CC(C)(Sc1cc(C(C)(C)C)c(O)c(C(C)(C)C)c1)Sc1ccc(C(C)(C)C)c(OCC(O)CNCC(=O)O)c1C(C)(C)C (centres undefined)
IC50 [1]: 16 µM
Activity (Syrian golden hamster [8]): 190
Activity (Syrian golden hamster [9]): 146

CC(=O)OCC(O)COc1c(C(C)(C)C)ccc(SC(C)(C)Sc2cc(C(C)(C)C)c(O)c(C(C)(C)C)c2)c1C(C)(C)C (centres undefined)
IC50 [1]: 41 µM

CCOCC(O)COc1c(C(C)(C)C)ccc(SC(C)(C)Sc2cc(C(C)(C)C)c(O)c(C(C)(C)C)c2)c1C(C)(C)C (centres undefined)
IC50 [1]: > 50 µM

CC(C)(Sc1cc(C(C)(C)C)c(O)c(C(C)(C)C)c1)Sc1ccc(C(C)(C)C)c(O/C=C/C(=O)O)c1C(C)(C)C
IC50 [1]: 30 µM

CC(C)(Sc1cc(C(C)(C)C)c(O)c(C(C)(C)C)c1)Sc1ccc(C(C)(C)C)c(OC[C@H]2OC(=O)[C@H](O)[C@@H]2O)c1C(C)(C)C
IC50 [1]: 13 µM

CC(C)(Sc1cc(C(C)(C)C)c(O)c(C(C)(C)C)c1)Sc1ccc(C(C)(C)C)c(OC[C@@H](O)[C@@H](O)[C@H](O)[C@@H](O)CO)c1C(C)(C)C
IC50 [1]: 15 µM
IC50 [10]: 12 µM
IC50 [3]: 1.8 µM
IC50 [4]: 2.2 µM
IC50 [5]: 1 µM
inhibition in vivo at 50 mg/kg (Mus musculus [6]): 58%
inhibition in vivo at 25 mg/kg (Mus musculus [7]): 29%
Activity (Syrian golden hamster [8]): 30
Activity (Syrian golden hamster [9]): 94

CN(CC(=O)O)C(=O)COc1c(C(C)(C)C)ccc(SC(C)(C)Sc2cc(C(C)(C)C)c(O)c(C(C)(C)C)c2)c1C(C)(C)C
IC50 [1]: 7 µM

C=CC(=O)OCCCCOc1c(C(C)(C)C)ccc(SC(C)(C)Sc2cc(C(C)(C)C)c(O)c(C(C)(C)C)c2)c1C(C)(C)C
IC50 [1]: 75 µM

CC(C)(Sc1cc(C(C)(C)C)c(O)c(C(C)(C)C)c1)Sc1ccc(C(C)(C)C)c(OCC(=O)NCC(=O)O)c1C(C)(C)C
IC50 [1]: 6 µM

CC(C)(Sc1cc(C(C)(C)C)c(OCC(=O)O)c(C(C)(C)C)c1)Sc1ccc(C(C)(C)C)c(OCC(=O)O)c1C(C)(C)C
IC50 [1]: > 50 µM
IC50 [10]: > 125 µM
IC50 [3]: > 10 µM
IC50 [4]: > 10 µM
IC50 [5]: > 10 µM

CC(C)(Sc1cc(C(C)(C)C)c(O)c(C(C)(C)C)c1)Sc1ccc(C(C)(C)C)c(OCC(=O)N[C@@H](CCC(=O)O)C(=O)O)c1C(C)(C)C
IC50 [1]: 75 µM

CC(=O)OC(CO)COc1c(C(C)(C)C)ccc(SC(C)(C)Sc2cc(C(C)(C)C)c(O)c(C(C)(C)C)c2)c1C(C)(C)C (centres undefined)
IC50 [1]: 33 µM

CC(=O)O[C@@H]1O[C@H](COc2c(C(C)(C)C)ccc(SC(C)(C)Sc3cc(C(C)(C)C)c(O)c(C(C)(C)C)c3)c2C(C)(C)C)[C@@H](OC(C)=O)[C@H](OC(C)=O)[C@H]1OC(C)=O
IC50 [1]: > 50 µM

CC(C)(Sc1cc(C(C)(C)C)c(O)c(C(C)(C)C)c1)Sc1ccc(C(C)(C)C)c(OCCCCC(=O)O)c1C(C)(C)C
IC50 [1]: 23 µM

CC(C)(Sc1cc(C(C)(C)C)c(O)c(C(C)(C)C)c1)Sc1ccc(C(C)(C)C)c(OCC(O)CO)c1C(C)(C)C (centres undefined)
IC50 [1]: 30 µM

CC(C)(Sc1cc(C(C)(C)C)c(O)c(C(C)(C)C)c1)Sc1ccc(C(C)(C)C)c(OCC(CO)CO)c1C(C)(C)C
IC50 [1]: 13 µM

CC(C)(Sc1cc(C(C)(C)C)c(O)c(C(C)(C)C)c1)Sc1ccc(C(C)(C)C)c(OCC(=O)NCCC(=O)O)c1C(C)(C)C
IC50 [1]: 6 µM

CC(C)(Sc1cc(C(C)(C)C)c(O)c(C(C)(C)C)c1)Sc1ccc(C(C)(C)C)c(OC[C@H](O)[C@@H](O)CO)c1C(C)(C)C
IC50 [1]: 6 µM
IC50 [3]: 4 µM
IC50 [4]: 7.7 µM
IC50 [5]: 1.7 µM
inhibition in vivo at 50 mg/kg (Mus musculus [6]): 58%
inhibition in vivo at 25 mg/kg (Mus musculus [7]): 29%

CC(C)(Sc1cc(C(C)(C)C)c(O)c(C(C)(C)C)c1)Sc1cc(C(C)(C)C)c(OC(=O)CCC(=O)O)c(C(C)(C)C)c1 [SUCCINOBUCOL]
IC50 [1]: 6 µM

CC(C)(Sc1cc(C(C)(C)C)c(O)c(C(C)(C)C)c1)Sc1ccc(C(C)(C)C)c(O/C=C/CO)c1C(C)(C)C
IC50 [1]: 55 µM

CC(C)(Sc1cc(C(C)(C)C)c(O)c(C(C)(C)C)c1)Sc1cc(C(C)(C)C)c(O)c(C(C)(C)C)c1 [PROBUCOL]
IC50 [3]: > 40 µM
IC50 [4]: > 40 µM
IC50 [5]: > 40 µM

CC(C)(Sc1cc(C(C)(C)C)c(O)c(C(C)(C)C)c1)Sc1ccc(C(C)(C)C)c(OC[C@H]2OC(O)[C@H](O)[C@@H]2O)c1C(C)(C)C (some centres undefined)
IC50 [1]: 8 µM

CC(C)(Sc1cc(C(C)(C)C)c(O)c(C(C)(C)C)c1)Sc1ccc(C(C)(C)C)c(OC/C(N)=N/O)c1C(C)(C)C
IC50 [1]: 26 µM

CC(C)(Sc1cc(C(C)(C)C)c(O)c(C(C)(C)C)c1)Sc1ccc(C(C)(C)C)c(OC[C@@H](O)[C@@H](O)[C@@H](O)C(=O)O)c1C(C)(C)C
IC50 [1]: 35 µM
Activity (Syrian golden hamster [8]): 175
Activity (Syrian golden hamster [9]): 173

CC(C)(Sc1cc(C(C)(C)C)c(O)c(C(C)(C)C)c1)Sc1ccc(C(C)(C)C)c(OC[C@H]2OC(O)[C@H](O)[C@@H](O)[C@@H]2O)c1C(C)(C)C (some centres undefined)
IC50 [1]: 10 µM
IC50 [10]: 10 µM
IC50 [3]: 1.9 µM
Activity (PBMN): Active
IC50 [5]: 1.6 µM
inhibition in vivo at 50 mg/kg (Mus musculus [6]): 58%
inhibition in vivo at 25 mg/kg (Mus musculus [7]): 29%
Activity (Syrian golden hamster [8]): 9
Activity (Syrian golden hamster [9]): 63

CC(C)(Sc1cc(C(C)(C)C)c(O)c(C(C)(C)C)c1)Sc1ccc(C(C)(C)C)c(OCCCCO)c1C(C)(C)C
IC50 [1]: 125 µM

CC(C)(Sc1cc(C(C)(C)C)c(O)c(C(C)(C)C)c1)Sc1cc(C(C)(C)C)c(OCC(=O)O)c(C(C)(C)C)c1 [CAMOBUCOL]
IC50 [1]: 10 µM
Activity (Syrian golden hamster [8]): 18
Activity (Syrian golden hamster [9]): 86
Activity (Rattus norvegicus [11]): Dose-dependent effect

CC(C)(Sc1cc(C(C)(C)C)c(O)c(C(C)(C)C)c1)Sc1ccc(C(C)(C)C)c(OCC(=O)NC(CO)CO)c1C(C)(C)C
IC50 [1]: 6 µM

— ChEMBL document CHEMBL1149264, “Discovery of novel phenolic antioxidants as inhibitors of vascular cell adhesion molecule-1 expression for use in chronic inflammatory diseases” (J Med Chem, 2004)
